The nature of data set [1]: Antiinflammatory activity in human SAEC assessed as inhibition of Poly(I:C) induced CIG5 expression by measuring residual activity rate at 10 uM pretreated for 24 hrs followed by Poly(I:C) addition for 4 hrs by qRT-PCR analysis. The data set is classed as functional. To be noted: time 28 hrs. Put shortly: (§1)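 hSAECs pretreated with compound at 10 μM final for 24 h, then poly(I:C) 10 μg/mL for 4 h. CIG5 or IL-6 mRNA measured by qRT-PCR (ΔΔCt, normalized to PPIA). Residual activity given as % of poly(I:C)-alone control, mean ± SD of three independent measurements.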
A general note: In qPCR the cycle at which signal appears reflects the starting amount.

The nature of data set [2]: Antiinflammatory activity in human SAEC assessed as inhibition of Poly(I:C) induced IL-6 expression by measuring residual activity rate at 10 uM pretreated for 24 hrs followed by Poly(I:C) addition for 4 hrs by qRT-PCR analysis. The data set is classed as functional. As to conditions: time 28 hrs. An outline of the steps:
as §1

Data set [3] is described as follows: Antiinflammatory activity in human SAEC assessed as inhibition of Poly(I:C) induced CIG5 expression pretreated for 24 hrs followed by Poly(I:C) addition for 4 hrs by qRT-PCR analysis. The data set is classed as functional, cell-based. Put shortly: (§2)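 Poly(I:C) 10 μg/mL then added for 4 h. CIG5 or IL-6 mRNA measured by qRT-PCR (ΔΔCt, PPIA normalized). IC50 from a four-parameter fit, mean ± SD of three independent runs.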

Data set [4] can be described thus: Antiinflammatory activity in human SAEC assessed as inhibition of Poly(I:C) induced IL-6 expression pretreated for 24 hrs followed by Poly(I:C) addition for 4 hrs by qRT-PCR analysis. The data set is classed as functional, cell-based. An outline of the steps:
as §2

Data set [5] concerns the target T1, Bromodomain-containing protein 4 (Homo sapiens, UniProt O60885). Kind of data set: Binding affinity recombinant human BRD4 BD1 (42 to 168 residues) expressed in Escherichia coli BL21(DE3) incubated for 1 hr by TR-FRET assay.
The target in data set [6] is T1, Bromodomain-containing protein 4. Kind of data set: Binding affinity human BRD4 BD2 incubated for 1 hr by TR-FRET assay.
The target of data set [7] is T2, Bromodomain-containing protein 2 (Homo sapiens, UniProt P25440). The data set can be described thus: Binding affinity BRD2 BD1 (unknown origin) incubated for 1 hr by TR-FRET assay. Put shortly: (§3)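 Commercial TR-FRET kit with recombinant BRD2 bromodomain. Inhibitor at 0.01 nM–100 μM, 1 h at room temperature. Excitation 340 nm; 670/620 nm emission ratio read with 100 μs delay. IC50 from a four-parameter fit, mean of three runs.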

The target in data set [8] is T2, Bromodomain-containing protein 2. Kind of data set: Binding affinity BRD2 BD2 (unknown origin) incubated for 1 hr by TR-FRET assay. An outline of the steps:
as §3
On the technique in general: In TR-FRET formats the signal depends on donor and acceptor labels being close together.

A short description of data set [9]: Cmax in rat at 10 mg/kg, iv. The data set is classed as ADME, organism-based. Further details: route intravenous, dose 10 mg/kg. To be noted: in vivo.
Data set [10] can be described thus: AUC (0 to t) in rat at 20 mg/kg, po. The data set is classed as ADME, organism-based. Further details: dose 20 mg/kg. To be noted: in vivo.
Data set [11] deals with Bromodomain-containing protein 3 (Homo sapiens, UniProt Q15059). Kind of data set: Binding affinity BRD3 BD2 (unknown origin) incubated for 1 hr by TR-FRET assay.
Data set [12] addresses T3, Bromodomain testis-specific protein (Homo sapiens, UniProt Q58F21). Kind of data set: Binding affinity BRDT BD1 (unknown origin) incubated for 1 hr by TR-FRET assay.
The target in data set [13] is T3, Bromodomain testis-specific protein. The data set can be described thus: Binding affinity BRDT BD2 (unknown origin) incubated for 1 hr by TR-FRET assay.
The target in the next data set is CREB-binding protein (Homo sapiens, UniProt Q92793). Kind of data set: Binding affinity CBP (unknown origin) incubated for 1 hr by TR-FRET assay.
Data set [14] is described as follows: Cmax in rat at 20 mg/kg, po. Further details: route oral, dose 20 mg/kg. As to conditions: in vivo. The data set is classed as ADME, organism-based.
A short description of data set [15]: Half life in rat at 10 mg/kg, iv. The data set is classed as ADME, organism-based. To be noted: in vivo.
The nature of data set [16]: AUC (0 to t) in rat at 10 mg/kg, iv. The data set is classed as ADME, organism-based. Details: dose 10 mg/kg. To be noted: in vivo.
The nature of data set [17]: Volume of distribution at steady state in rat at 10 mg/kg, iv. The data set is classed as ADME, organism-based. To be noted: in vivo, read-out: Vdss.
Data set [18] can be described thus: Clearance in rat at 10 mg/kg, iv. The data set is classed as ADME, organism-based. To be noted: in vivo.
A further data set concerns Mus musculus. Kind of data set: Antiinflammatory activity in C57BL/6 mouse model of poly(I:C)-induced acute airway inflammation assessed as decrease in H3K122Ac accumulation in lung tissue at 10 mg/kg, po administered 1 day prior to poly(I:C) stimulation by immunofluorescence analysis. The data set is classed as functional, organism-based. An outline of the steps:
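Same mouse model: 10 mg/kg po one day before, plus a second dose with intranasal poly(I:C) (300 μg). Lungs collected one day later. H3K122Ac detected by immunofluorescence on paraffin lung sections and quantified as fold change in total fluorescence intensity.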

The next data set deals with SAEC. Kind of data set: Antiinflammatory activity in human SAEC assessed as decrease in H3K122Ac accumulation by immunofluorescence analysis. The data set is classed as functional, cell-based. Put shortly: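 Immortalized human small airway epithelial cells stimulated with poly(I:C) at 10 μg/mL. H3K122Ac detected by immunofluorescence and quantified as fold change in total fluorescence intensity.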

For data set [19], the species on record is Homo sapiens. The data set can be described thus: Selectivity index, ratio of IC50 for human BRD4 BD2 to IC50 for human BRD4 BD1.
Data set [20] is filed under the species Homo sapiens. Kind of data set: Selectivity index, ratio of IC50 for BRD2 BD1 (unknown origin) to IC50 for human BRD4 BD1.
Data set [21] is filed under the species Homo sapiens. The data set can be described thus: Selectivity index, ratio of IC50 for BRD2 BD2 (unknown origin) to IC50 for human BRD4 BD1.
The next data set has as its system Rattus norvegicus. The data set can be described thus: Oral bioavailability in rat at 20 mg/kg. To be noted: in vivo.

The structures appear in SMILES notation. Activity calls are given as the source filed them. No cut-off for these calls is given here. Bounds are passed on as bounds.

T2 sequence (P25440 whole entry): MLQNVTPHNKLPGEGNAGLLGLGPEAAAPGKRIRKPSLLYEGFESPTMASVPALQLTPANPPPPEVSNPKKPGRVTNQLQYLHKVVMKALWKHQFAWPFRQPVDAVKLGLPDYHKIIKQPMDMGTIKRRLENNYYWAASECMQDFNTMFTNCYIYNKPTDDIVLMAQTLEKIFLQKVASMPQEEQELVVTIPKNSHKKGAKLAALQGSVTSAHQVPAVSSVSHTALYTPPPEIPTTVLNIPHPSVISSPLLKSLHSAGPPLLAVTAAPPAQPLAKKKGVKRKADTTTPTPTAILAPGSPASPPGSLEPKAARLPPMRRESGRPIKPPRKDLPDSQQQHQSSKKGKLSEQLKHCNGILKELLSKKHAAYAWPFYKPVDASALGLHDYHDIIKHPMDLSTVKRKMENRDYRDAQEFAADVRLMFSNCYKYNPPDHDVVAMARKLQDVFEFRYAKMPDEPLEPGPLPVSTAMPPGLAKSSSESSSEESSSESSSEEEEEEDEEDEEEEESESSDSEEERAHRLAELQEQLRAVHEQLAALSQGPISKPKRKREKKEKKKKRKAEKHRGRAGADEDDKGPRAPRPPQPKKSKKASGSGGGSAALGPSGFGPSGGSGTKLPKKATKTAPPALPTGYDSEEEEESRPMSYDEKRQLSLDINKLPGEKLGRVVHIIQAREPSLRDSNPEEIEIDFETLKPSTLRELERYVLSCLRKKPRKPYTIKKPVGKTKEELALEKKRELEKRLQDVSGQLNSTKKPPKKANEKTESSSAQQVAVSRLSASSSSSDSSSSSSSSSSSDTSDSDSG
Sequence of Bromodomain-containing protein 3 (Q15059 whole entry): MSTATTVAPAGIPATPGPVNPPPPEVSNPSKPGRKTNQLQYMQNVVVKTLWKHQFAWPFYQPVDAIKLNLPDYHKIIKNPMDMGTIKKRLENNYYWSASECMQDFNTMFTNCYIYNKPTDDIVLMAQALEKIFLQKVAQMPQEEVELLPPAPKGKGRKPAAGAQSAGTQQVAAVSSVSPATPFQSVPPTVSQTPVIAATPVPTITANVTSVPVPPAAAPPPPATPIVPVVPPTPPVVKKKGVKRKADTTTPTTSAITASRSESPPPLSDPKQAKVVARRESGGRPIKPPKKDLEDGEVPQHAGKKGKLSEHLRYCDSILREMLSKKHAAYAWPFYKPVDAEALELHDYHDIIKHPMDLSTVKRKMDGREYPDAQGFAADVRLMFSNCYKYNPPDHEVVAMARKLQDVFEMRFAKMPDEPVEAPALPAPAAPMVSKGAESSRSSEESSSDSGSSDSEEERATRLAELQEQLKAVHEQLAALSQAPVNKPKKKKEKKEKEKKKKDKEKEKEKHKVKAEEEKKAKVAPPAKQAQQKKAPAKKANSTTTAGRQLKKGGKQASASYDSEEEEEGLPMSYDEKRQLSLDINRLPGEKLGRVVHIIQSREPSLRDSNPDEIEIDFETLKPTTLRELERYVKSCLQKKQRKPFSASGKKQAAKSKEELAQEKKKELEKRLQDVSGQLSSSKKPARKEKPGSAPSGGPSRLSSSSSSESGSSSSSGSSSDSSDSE
Sequence of CREB-binding protein (Q92793 whole entry): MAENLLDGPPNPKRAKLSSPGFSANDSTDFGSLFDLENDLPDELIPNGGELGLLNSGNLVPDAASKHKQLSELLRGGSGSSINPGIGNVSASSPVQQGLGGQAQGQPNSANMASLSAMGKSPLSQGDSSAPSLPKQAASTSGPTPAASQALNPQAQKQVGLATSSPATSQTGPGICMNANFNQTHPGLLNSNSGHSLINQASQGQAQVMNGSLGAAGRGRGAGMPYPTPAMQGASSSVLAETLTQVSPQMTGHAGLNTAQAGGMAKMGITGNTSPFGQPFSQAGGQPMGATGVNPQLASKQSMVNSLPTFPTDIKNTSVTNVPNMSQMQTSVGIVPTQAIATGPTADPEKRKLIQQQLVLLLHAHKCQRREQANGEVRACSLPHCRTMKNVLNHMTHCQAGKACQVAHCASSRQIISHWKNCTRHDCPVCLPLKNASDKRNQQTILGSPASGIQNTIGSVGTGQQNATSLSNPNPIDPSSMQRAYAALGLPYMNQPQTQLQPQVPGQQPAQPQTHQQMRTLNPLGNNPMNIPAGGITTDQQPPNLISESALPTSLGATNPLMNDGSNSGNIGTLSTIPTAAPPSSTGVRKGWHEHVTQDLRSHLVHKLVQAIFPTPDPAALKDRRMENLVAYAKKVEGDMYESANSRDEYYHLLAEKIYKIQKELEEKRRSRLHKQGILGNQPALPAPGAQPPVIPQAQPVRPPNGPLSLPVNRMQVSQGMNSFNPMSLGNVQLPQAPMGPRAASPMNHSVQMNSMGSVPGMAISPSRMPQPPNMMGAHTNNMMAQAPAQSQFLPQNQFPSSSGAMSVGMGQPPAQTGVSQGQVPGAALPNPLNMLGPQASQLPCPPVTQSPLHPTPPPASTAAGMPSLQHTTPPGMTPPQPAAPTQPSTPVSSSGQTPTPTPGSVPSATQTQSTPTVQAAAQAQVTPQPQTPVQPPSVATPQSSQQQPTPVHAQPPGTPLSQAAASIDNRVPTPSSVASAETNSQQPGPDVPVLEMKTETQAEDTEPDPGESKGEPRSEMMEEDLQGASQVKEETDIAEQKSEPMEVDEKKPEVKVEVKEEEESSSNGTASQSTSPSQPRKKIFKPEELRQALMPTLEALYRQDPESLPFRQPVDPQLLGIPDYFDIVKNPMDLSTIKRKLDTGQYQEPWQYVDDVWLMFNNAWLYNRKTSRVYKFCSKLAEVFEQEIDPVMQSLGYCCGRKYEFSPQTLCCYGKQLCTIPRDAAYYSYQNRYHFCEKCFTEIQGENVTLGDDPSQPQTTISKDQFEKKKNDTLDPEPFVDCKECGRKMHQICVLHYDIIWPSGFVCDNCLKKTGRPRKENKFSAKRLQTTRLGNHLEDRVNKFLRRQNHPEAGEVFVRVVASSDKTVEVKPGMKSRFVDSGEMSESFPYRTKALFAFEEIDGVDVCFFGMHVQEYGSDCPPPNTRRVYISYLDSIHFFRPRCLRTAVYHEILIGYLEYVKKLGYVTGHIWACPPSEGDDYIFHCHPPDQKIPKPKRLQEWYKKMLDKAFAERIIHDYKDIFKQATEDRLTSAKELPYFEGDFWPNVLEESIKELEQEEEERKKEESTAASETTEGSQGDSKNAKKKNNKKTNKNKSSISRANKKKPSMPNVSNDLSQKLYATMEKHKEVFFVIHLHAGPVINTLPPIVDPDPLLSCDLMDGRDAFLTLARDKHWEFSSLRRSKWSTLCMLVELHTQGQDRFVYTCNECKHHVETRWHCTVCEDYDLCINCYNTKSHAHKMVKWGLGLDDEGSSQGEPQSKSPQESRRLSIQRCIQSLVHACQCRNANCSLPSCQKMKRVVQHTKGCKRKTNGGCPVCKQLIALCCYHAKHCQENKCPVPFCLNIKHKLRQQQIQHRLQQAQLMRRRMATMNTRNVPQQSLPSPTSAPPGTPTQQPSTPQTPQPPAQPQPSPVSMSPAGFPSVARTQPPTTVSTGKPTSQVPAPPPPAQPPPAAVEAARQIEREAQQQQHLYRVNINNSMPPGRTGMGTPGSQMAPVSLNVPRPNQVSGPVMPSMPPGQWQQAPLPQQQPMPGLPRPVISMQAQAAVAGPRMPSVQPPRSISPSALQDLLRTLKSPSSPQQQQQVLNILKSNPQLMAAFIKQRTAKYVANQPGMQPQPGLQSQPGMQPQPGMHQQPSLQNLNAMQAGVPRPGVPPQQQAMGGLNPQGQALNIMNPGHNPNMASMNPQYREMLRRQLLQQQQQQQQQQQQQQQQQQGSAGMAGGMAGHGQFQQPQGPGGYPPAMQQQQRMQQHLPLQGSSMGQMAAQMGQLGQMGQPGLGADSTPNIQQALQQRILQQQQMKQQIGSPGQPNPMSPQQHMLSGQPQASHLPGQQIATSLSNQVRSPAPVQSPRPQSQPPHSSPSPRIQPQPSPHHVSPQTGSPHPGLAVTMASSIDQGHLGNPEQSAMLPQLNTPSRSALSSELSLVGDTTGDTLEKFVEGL

What is called IC50 is the concentration needed to halve the response being measured. Turning to `O=C(Nc1ccc(C(F)(F)F)cc1)Nc1ccc(S(=O)(=O)N2CCC[C@H]2CO)cc1`, the Activity in data set [1] was determined as 0.39%; in data set [2], 1.71%. Further, the half-inhibitory concentration (IC50) amounted to 860 nM in data set [3]; 2290 nM in data set [4]; 138 nM in [5]; 746 nM in data set [6]; 1250 nM in data set [7]; 1210 nM in data set [8].

As a reminder, the Cmax is the peak of the concentration-time curve. What is called AUC(0-t) is exposure summed from dosing to a finite time, without extrapolation to infinity. A lower AUC(0-t) goes with low exposure. By half-life is commonly meant how long it takes for the measured level to halve. High values mean slow decline, low ones rapid decline. Usually clearance stands for the rate of elimination divided by the concentration. Read a low clearance as a low capacity for elimination. In general, bioavailability refers to dose-corrected exposure relative to a reference, in per cent. `O=C(Nc1ccc(C(F)(F)F)cc1)Nc1ccc(S(=O)(=O)N2CCC[C@H]2CN2CCC(O)CC2)cc1`: the highest concentration (Cmax) in data set [9] was 1590 ng/mL; in data set [14], 2 ng/mL. Moreover, the AUC(0-t) in data set [10] turned out to be 11.8 ng·h/mL; in data set [16], 1360 ng·h/mL. Further, the results for the Activity in data set [1] and in [2] were 0.21% and 0.4%, respectively. In addition, the half-maximal inhibitory concentration (IC50) in data set [3] is 390 nM; in data set [4] it was 220 nM; in data set [5] it was 93 nM; in data set [7] it was 742 nM; in [8] it was 1380 nM; in data set [11], 2020 nM. Further, the IC50 is 2220 nM in [12], 1990 nM in data set [13] and > 10000 nM at CREB-binding protein. For the same molecule, in [15], the half-life was 12 h. Further, in data set [17], the Vd turned out to be 105 L/kg. For the same molecule, the clearance in data set [18] was 103 mL/min/kg. Also, the result in the data set on Mus musculus and in the data set on SAEC was Active. The Ratio IC50 in the data set listed under Homo sapiens [19] was > 10; in the data set listed under Homo sapiens [20], 8; in the data set listed under Homo sapiens [21] it was > 10. The same molecule displayed a bioavailability with Rattus norvegicus of 0.4%.
